Bioassay records deposited in PubChem BioAssay by Broad Institute.
An excerpt weighted towards active compounds, which were near 0.86% of everything screened.
ERAP1 HTS inh: ERAP1 (human) enzyme inhibition; inhibition, % at 10.7 µM; recombinant ERAP1, Leu-AMC fluorescence, 60 min; Q9NZ08; 340,000 tested, 0.15% active; AID 652197;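 active = mean replicate inhibition of at least 30%, or all replicates individually reaching that 30% level; inactive = mean below 30% and not every replicate reaching it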
MLL AF4-AF9 inh: inhibitors of human MLL-AF4/AF9 interaction | P42568 | AlphaScreen, biotin-AF4 peptide binding to FLAG-AF9 | inhibition, % at 10 µM | 350,000 tested, 0.47% active;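 active = every replicate reaching a set inhibition limit, whatever the replicate mean, cut at about 25% in these data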
Rtt109 HAT inh: C. albicans Rtt109 histone acetyltransferase inhibition; Q5AAJ8; purified Rtt109/Vps75, ThioGlo CoA-SH fluorescence, 4 h; inhibition, % at 34.9 µM; 330,000 tested, 0.16% active;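 active = inhibition of at least 50% in every replicate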
Target sequence (Q5AAJ8 whole entry, looked up): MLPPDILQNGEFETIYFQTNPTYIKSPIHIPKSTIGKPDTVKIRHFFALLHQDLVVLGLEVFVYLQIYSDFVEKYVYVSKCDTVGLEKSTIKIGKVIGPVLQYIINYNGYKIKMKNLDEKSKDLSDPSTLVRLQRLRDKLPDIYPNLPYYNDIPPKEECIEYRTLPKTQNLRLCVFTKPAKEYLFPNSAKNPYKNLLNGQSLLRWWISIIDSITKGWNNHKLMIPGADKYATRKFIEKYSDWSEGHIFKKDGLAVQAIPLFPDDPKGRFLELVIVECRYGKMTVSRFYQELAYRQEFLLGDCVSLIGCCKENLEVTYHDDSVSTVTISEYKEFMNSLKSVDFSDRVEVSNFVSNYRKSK
S100A4 inh HTS: S100A4-myosin IIA interaction inhibition; S100A4/TAMRA-MyoIIA peptide fluorescence polarization; inhibition, % at 10.7 µM; 360,000 tested, 0.14% active; AID 652163;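 active = mean inhibition of at least 70% across replicates, with every replicate also reaching that level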
Target sequence (P26447 whole entry, looked up): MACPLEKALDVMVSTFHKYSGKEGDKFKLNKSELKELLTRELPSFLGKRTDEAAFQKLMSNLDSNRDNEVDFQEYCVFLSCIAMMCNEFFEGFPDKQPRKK
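Compound dosing: one dose per compound; test system: human S100A4 monomer with TAMRA-labelled myosin IIA peptide; probe or stimulus: TAMRA-labelled myosin IIA heavy-chain peptide probe, 5 nM; medium: HEPES buffer with Ca2+, pH 7.2; schedule: 5 min incubation before reading; benchmarks: neutral control DMSO, positive control TFP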
miR122 inh: inhibitors of miR-122 in Huh7 cells. Huh7 miR-122 Renilla luciferase sensor, 48 h; neutral wells = 0, positive control = 100. activation (reporter increase), % at 12.5 µM. 340,000 tested, 0.3% active. AID 602342;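 active = mean replicate activation score at least 90 and every replicate individually at or above 90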;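 note: higher luciferase means less miR-122 activity so hits act as miR-122 inhibitors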
Hits are given with their value; ! = a repeat was not active; [ ] = another dose, or the depositor's remark.

What do the screens show for `S=C(NCc1ccncc1)Nc1cc(Cl)cc(Cl)c1`?
ERAP1 HTS inh: inactive; MLL AF4-AF9 inh: inactive; Rtt109 HAT inh: inactive; S100A4 inh HTS: inactive; miR122 inh: 103

What do the screens show for `Cc1cc(C(=O)Nc2cccc3c2O[C@@H](CN(C)CC2CC2)[C@@H](C)CN([C@H](C)CO)C3=O)n(C)n1`?
ERAP1 HTS inh: inactive; MLL AF4-AF9 inh: inactive; S100A4 inh HTS: inactive; miR122 inh: inactive

How did COc1ccc2c3c([nH]c2c1)[C@H](CO)N(S(C)(=O)=O)CC31CCN(C(=O)CN(C)C)CC1 do in these assays?
MLL AF4-AF9 inh: inactive

What do the screens show for `C[C@H](CO)N1C[C@H](C)[C@H](CN(C)Cc2ccc(-c3ccccc3)cc2)Oc2ccc(N(C)C)cc2CC1=O`?
ERAP1 HTS inh: inactive; MLL AF4-AF9 inh: 29; S100A4 inh HTS: inactive; miR122 inh: inactive

Results for CC(OC(=O)c1ccc(Cl)c(S(=O)(=O)Nc2ccc(F)cc2)c1)C(=O)NC(N)=O (stereo unspecified) ?
ERAP1 HTS inh: inactive; MLL AF4-AF9 inh: 40; Rtt109 HAT inh: inactive; S100A4 inh HTS: inactive; miR122 inh: inactive

Results for COCC(=O)Nc1ccc2c(c1)OC[C@H](C)N(Cc1cccnc1)C[C@@H](C)[C@@H](OC)CN(C)C2=O ?
ERAP1 HTS inh: inactive; MLL AF4-AF9 inh: inactive; S100A4 inh HTS: inactive

Results for COc1ccc(S(=O)(=O)Nc2cccc3c2O[C@H](CN(C)C(=O)Nc2ccc(C(F)(F)F)cc2)[C@H](C)CN([C@@H](C)CO)C3=O)cc1 ?
ERAP1 HTS inh: inactive; MLL AF4-AF9 inh: inactive; S100A4 inh HTS: inactive; miR122 inh: inactive

Results for Cc1ccc(NC(=O)Cc2cn(C)c3ccccc23)cc1F ?
ERAP1 HTS inh: inactive; MLL AF4-AF9 inh: inactive; S100A4 inh HTS: inactive; miR122 inh: 321.4

What do the screens show for `[O-]/C(=C(\C(=S)NCCN1CCOCC1)[n+]1ccccc1)c1ccc(Cl)s1`?
ERAP1 HTS inh: inactive; MLL AF4-AF9 inh: inactive; Rtt109 HAT inh: inactive; S100A4 inh HTS: inactive; miR122 inh: inactive

How did CCCNC(=O)N[C@H]1C=C[C@@H](CC(=O)N2CCN(C)CC2)O[C@@H]1CO do in these assays?
ERAP1 HTS inh: inactive; MLL AF4-AF9 inh: inactive; S100A4 inh HTS: 124.9

How did COc1ccc(NC(=O)Nc2ccc3c(c2)C(=O)N([C@H](C)CO)C[C@H](C)[C@H](CN(C)CC2CC2)OCCCC[C@H](C)O3)cc1 do in these assays?
ERAP1 HTS inh: inactive; MLL AF4-AF9 inh: inconclusive; S100A4 inh HTS: inactive; miR122 inh: inactive

How did CCOc1ccc(-n2nc3c(Cl)nnc(C)c3c2C)cc1 do in these assays?
ERAP1 HTS inh: inactive; MLL AF4-AF9 inh: 58.1; Rtt109 HAT inh: inactive; S100A4 inh HTS: inactive; miR122 inh: inactive

How did Cc1noc(C)c1NC(=O)Nc1ccc2c(c1)CC(=O)N([C@@H](C)CO)C[C@H](C)[C@@H](CN(C)Cc1ccc(Cl)c(Cl)c1)O2 do in these assays?
ERAP1 HTS inh: inactive; MLL AF4-AF9 inh: inactive; S100A4 inh HTS: inactive; miR122 inh: 108.8[16.7 µM]

How did O=S(=O)(Nc1ccc(Cl)cc1)c1ccc2c(c1)CCO2 do in these assays?
ERAP1 HTS inh: inactive; MLL AF4-AF9 inh: inactive; Rtt109 HAT inh: inactive; S100A4 inh HTS: inactive; miR122 inh: 122.6

How did COC(=O)c1c(NC(=O)c2ccccc2)sc(Cc2ccccc2)c1C do in these assays?
Rtt109 HAT inh: inactive; miR122 inh: inactive

Results for C[C@H]1c2cccc(O)c2C(O)=C2C(=O)C3(O)C(O)=C(C(N)=O)C(=O)[C@@H](N(C)C)[C@@H]3[C@@H](O)[C@@H]21 (stereo partly specified) ?
ERAP1 HTS inh: inactive; MLL AF4-AF9 inh: inactive; Rtt109 HAT inh: inactive; S100A4 inh HTS: inactive; miR122 inh: inactive

What do the screens show for `CC1CCCC=CC2CC(OC(=O)CN(C)C)CC2C(O)C=CC(=O)O1` (stereo unspecified)?
ERAP1 HTS inh: inactive; MLL AF4-AF9 inh: inactive; Rtt109 HAT inh: inactive; S100A4 inh HTS: inactive; miR122 inh: inactive

What do the screens show for `C=CCOC(=O)[C@@]12O[C@]3(COC[C@H](c4ccccc4)N3C1=O)[C@@H]1C(=O)N(c3ccccc3)C(=O)[C@@H]12`?
ERAP1 HTS inh: inactive; MLL AF4-AF9 inh: inactive; S100A4 inh HTS: inactive

What do the screens show for `COc1cc2ccc(=O)oc2c(O)c1O`?
ERAP1 HTS inh: inactive; MLL AF4-AF9 inh: inactive; Rtt109 HAT inh: 125.6; S100A4 inh HTS: inactive; miR122 inh: inactive

Results for C[C@@H]1CN([C@@H](C)CO)C(=O)c2cc(C#Cc3ccccn3)cnc2O[C@H]1CN(C)C(=O)c1ccccn1 ?
ERAP1 HTS inh: inactive; MLL AF4-AF9 inh: inactive; S100A4 inh HTS: inactive

What do the screens show for `Cc1ccc(-c2cnc(C3CC3)o2)cc1S(=O)(=O)Nc1ccccc1`?
Rtt109 HAT inh: inactive; miR122 inh: 334

Results for CC(C)CC#Cc1ccc2c(c1)O[C@@H](CN(C)C(=O)C1CCC1)[C@@H](C)CN([C@H](C)CO)S2(=O)=O ?
ERAP1 HTS inh: inactive; MLL AF4-AF9 inh: inactive; S100A4 inh HTS: inactive; miR122 inh: 157[16.7 µM]
